What all share (type): functional
Conditions in all cases: route intraperitoneal

The subject of assay [1] is Mus musculus. Description: Estrogenic activity in albino CFLP-ICI strain 1 mouse assessed as change in uterus weight at 10 mg/kg, ip qd for three consecutive days measured 24 hrs post last dose (reference value: 6.9 +/- 0.7 mg).
In assay [2] the test system is Mus musculus. Description: Potentiation of stilbesterol-induced estrogenic activity in albino CFLP-ICI strain 1 mouse assessed as change in uterus weight at 0.1 mg/kg, ip qd for three consecutive days measured 24 hrs post last dose relative to control. A digest of the protocol: (§1)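 Mice received stilbestrol 0.01 mg/kg together with graded doses of spiro derivative, both in arachis oil, ip once daily at 10.00 h for three consecutive days; comparison group got stilbestrol alone. Killed by cervical dislocation 24 h after final dose. Uteri dissected free of fat, blotted and weighed. Uterine ratio = uterine weight (mg)/body weight (g) × 100; mean ± SE.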

Assay [3] concerns Mus musculus. Description: Potentiation of stilbesterol-induced estrogenic activity in albino CFLP-ICI strain 1 mouse assessed as uterine ratio at 0.001 mg/kg, ip qd for three consecutive days measured 24 hrs post last dose relative to body weight. A digest of the protocol:
as §1

The test system of assay [4] is Mus musculus. Briefly: Estrogenic activity in albino CFLP-ICI strain 1 mouse assessed as uterine ratio at 0.1 mg/kg, ip qd for three consecutive days measured 24 hrs post last dose relative to body weight.
The test system of assay [5] is Mus musculus. Description: Potentiation of stilbesterol-induced estrogenic activity in albino CFLP-ICI strain 1 mouse assessed as change in uterus weight at 10 mg/kg, ip qd for three consecutive days measured 24 hrs post last dose relative to control. A digest of the protocol: as §1
Assay [6] deals with Mus musculus. Description: Potentiation of stilbesterol-induced estrogenic activity in albino CFLP-ICI strain 1 mouse assessed as change in uterus weight at 0.01 mg/kg, ip qd for three consecutive days measured 24 hrs post last dose relative to control. Summed up:
as §1

In assay [7] the test system is Mus musculus. Briefly: Potentiation of stilbesterol-induced estrogenic activity in albino CFLP-ICI strain 1 mouse assessed as uterine ratio at 10 mg/kg, ip qd for three consecutive days measured 24 hrs post last dose relative to body weight. A digest of the protocol: as §1
The test system of assay [8] is Mus musculus. Briefly: Potentiation of stilbesterol-induced estrogenic activity in albino CFLP-ICI strain 1 mouse assessed as change in uterus weight at 0.001 mg/kg, ip qd for three consecutive days measured 24 hrs post last dose relative to control. Summed up:
as §1

For assay [9], the system named is Mus musculus. Description: Estrogenic activity in albino CFLP-ICI strain 1 mouse assessed as change in uterus weight at 0.1 mg/kg, ip qd for three consecutive days measured 24 hrs post last dose (reference value: 6.9 +/- 0.7 mg).
The subject of assay [10] is Mus musculus. Description: Potentiation of stilbesterol-induced estrogenic activity in albino CFLP-ICI strain 1 mouse assessed as uterine ratio at 0.01 mg/kg, ip qd for three consecutive days measured 24 hrs post last dose relative to body weight. A digest of the protocol:
as §1

Assay [11] has as its system Mus musculus. Description: Estrogenic activity in albino CFLP-ICI strain 1 mouse assessed as uterine ratio at 10 mg/kg, ip qd for three consecutive days measured 24 hrs post last dose relative to body weight.
Assay [12] has as its system Mus musculus. Description: Potentiation of stilbesterol-induced estrogenic activity in albino CFLP-ICI strain 1 mouse assessed as uterine ratio at 0.1 mg/kg, ip qd for three consecutive days measured 24 hrs post last dose relative to body weight. A digest of the protocol: as §1
For assay [13], the system named is Mus musculus. Description: Estrogenic activity in albino CFLP-ICI strain 1 mouse assessed as change in uterus weight at 0.01 mg/kg, ip qd for three consecutive days measured 24 hrs post last dose (reference value: 6.9 +/- 0.7 mg).
The test system of assay [14] is Mus musculus. Description: Estrogenic activity in albino CFLP-ICI strain 1 mouse assessed as uterine ratio at 0.01 mg/kg, ip qd for three consecutive days measured 24 hrs post last dose relative to body weight.

Consider `O=C1CCC2(CC1)CCc1ccccc1C2=O`, for which the Activity in assay [1] stood at 6.9 mg; in assay [2], 30.7 mg; in assay [5] it was 36.5 mg; in assay [6], 37.1 mg; in assay [8], 29.9 mg; in assay [9], 10 mg. Also, the Ratio in [3] was found to be 306; in assay [4] it was 78; in assay [7], 293; in assay [10], 377; in [11], 64; in [12], 293.
For the molecule `OC1CCC2(CC1)Cc1ccccc1C2O` (configuration not stated), the Activity in [1] is recorded as 9.7 mg; in assay [5] it was 29.2 mg; in assay [6], 24.5 mg; in assay [9], 7.4 mg. The Ratio in [4] worked out at 80; in assay [7], 247; in assay [10], 225; in [11], 86.
As to `CC/C(=C(/CC)c1ccc(O)cc1)c1ccc(O)cc1` [DIETHYLSTILBESTROL], the Activity in assay [13] is given as 17.5 mg. Moreover, in assay [14], the Ratio stood at 167.

(Values after ChEMBL document CHEMBL3272049, “Estrogen potentiating activity of two spiro compounds having approximately similar molecular dimensions to stilbestrol” (1977).)
